Several values for one entry are separate records, joined by “and”; a condition that tells them apart may be missing. Identical values can stand only once.
Legend:
Rattus norvegicus [1] = species on record: Rattus norvegicus; assay: Biodistribution of the [99mTc] complex with OIH in rat spleen at 10 min postinjection (3-4 rats used); format: ADME, organism-based; conditions: in vivo
How it was run: (§1)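 Male Sprague-Dawley rats (200-300 g), ketamine/xylazine anesthesia (80 mg/kg : 8 mg/kg), bladder cannulated with PE 50 tubing. Given iv via femoral vein 0.2 mL saline holding the 99mTc complex (20 µCi) co-injected with [131I]OIH (7 µCi). Percent injected dose per organ from comparing tissue radioactivity against dilutions of the injected dose, corrected for 131I spillover into the 99mTc channel; mean ±SD, 3-4 rats.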

Rattus norvegicus [2] = species on record: Rattus norvegicus; assay: Biodistribution of the [99mTc] complex in rat liver at 60 min postinjection (3-4 rats used); format: ADME, organism-based; conditions: in vivo, 1 h; how it was run: as §1
Rattus norvegicus [3] = species on record: Rattus norvegicus; assay: Biodistribution of the [99mTc] complex with OIH in rat intestine at 10 min postinjection (3-4 rats used); format: ADME, organism-based; conditions: in vivo; how it was run: as §1
Rattus norvegicus [4] = species on record: Rattus norvegicus; assay: Biodistribution of the [99mTc] complex with OIH in rat muscle at 60 min postinjection (3-4 rats used); format: ADME, organism-based, Muscle tissue; conditions: in vivo, 1 h; how it was run: as §1
Rattus norvegicus [5] = species on record: Rattus norvegicus; assay: Biodistribution of the [99mTc] complex in rat muscle at 10 min postinjection (3-4 rats used); format: ADME, organism-based, Muscle tissue; conditions: in vivo; how it was run: as §1
Rattus norvegicus [6] = species on record: Rattus norvegicus; assay: Biodistribution of the [99mTc] complex with OIH in rat muscle at 10 min postinjection (3-4 rats used); format: ADME, organism-based, Muscle tissue; conditions: in vivo; how it was run: as §1
Rattus norvegicus [7] = species on record: Rattus norvegicus; assay: Biodistribution of the [99mTc] complex with OIH in rat liver at 10 min postinjection (3-4 rats used); format: ADME, organism-based; conditions: in vivo; how it was run: as §1
Rattus norvegicus [8] = species on record: Rattus norvegicus; assay: Biodistribution of the [99mTc] complex in rat blood at 10 min postinjection (3-4 rats used); format: ADME, organism-based; conditions: in vivo; how it was run: as §1
Rattus norvegicus [9] = species on record: Rattus norvegicus; assay: Biodistribution of the [99mTc] complex in rat intestines at 60 min postinjection (3-4 rats used); format: ADME, organism-based, Intestine; conditions: in vivo, 1 h; how it was run: as §1
Rattus norvegicus [10] = species on record: Rattus norvegicus; assay: Biodistribution of the [99mTc] complex in rat lung at 60 min postinjection (3-4 rats used); format: ADME, organism-based; conditions: in vivo, 1 h; how it was run: as §1
Rattus norvegicus [11] = species on record: Rattus norvegicus; assay: Biodistribution of the [99mTc] complex in with OIH rat kidney at 60 min postinjection (3-4 rats used); format: ADME, organism-based; conditions: in vivo, 1 h; how it was run: as §1
Rattus norvegicus [12] = species on record: Rattus norvegicus; assay: Biodistribution of the [99mTc] complex with OIH in rat heart at 60 min postinjection (3-4 rats used); format: ADME, organism-based; conditions: in vivo, 1 h; how it was run: as §1
Monkey [13] = assay: Percentage of counts in the pellet/total number of counts in both supernatant and pellet in monkey plasma (n=3); format: functional, Cercopithecidae
How it was run: (§2)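 Plasma from male cynomolgus monkey or male Sprague-Dawley rat blood (centrifuged 4000 rpm, 5 min). 99mTc complex in 50% ethanol/H2O (1 × 10^6 counts) incubated with 1 mL plasma at 37 °C for 30 min. Precipitation with 0.4 mL 10% trichloroacetic acid, centrifuged 4000 rpm 10 min, pellet washed twice with water. Bound = pellet counts/(pellet + supernatant + washes) counts; 3 determinations, mean ± SD.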

Rattus norvegicus [14] = species on record: Rattus norvegicus; assay: Biodistribution of the [99mTc] complex in rat blood at 60 min postinjection (3-4 rats used); format: ADME, organism-based; conditions: in vivo, 1 h; how it was run: as §1
Rattus norvegicus [15] = species on record: Rattus norvegicus; assay: Biodistribution of the [99mTc] complex with OIH in rat kideny at 10 min postinjection (3-4 rats used); format: ADME, organism-based; conditions: in vivo; how it was run: as §1
Rattus norvegicus [16] = species on record: Rattus norvegicus; assay: Biodistribution of the [99mTc] complex with OIH in rat blood at 10 min postinjection (3-4 rats used); format: ADME, organism-based; conditions: in vivo; how it was run: as §1
Rattus norvegicus [17] = species on record: Rattus norvegicus; assay: Biodistribution of the [99mTc] complex with OIH in rat blood at 60 min postinjection (3-4 rats used); format: ADME, organism-based; conditions: in vivo, 1 h; how it was run: as §1
Rattus norvegicus [18] = species on record: Rattus norvegicus; assay: Biodistribution of the [99mTc] complex in rat heart at 10 min postinjection (3-4 rats used); format: ADME, organism-based; conditions: in vivo; how it was run: as §1
Rattus norvegicus [19] = species on record: Rattus norvegicus; assay: Biodistribution of the [99mTc] complex in rat spleen at 60 min postinjection (3-4 rats used); format: ADME, organism-based; conditions: in vivo, 1 h; how it was run: as §1
Rattus norvegicus [20] = species on record: Rattus norvegicus; assay: Biodistribution of the [99mTc] complex in rat liver at 10 min postinjection (3-4 rats used); format: ADME, organism-based; conditions: in vivo; how it was run: as §1
Rattus norvegicus [21] = species on record: Rattus norvegicus; assay: Biodistribution of the [99mTc] complex with OIH in rat lung at 10 min postinjection (3-4 rats used); format: ADME, organism-based; conditions: in vivo; how it was run: as §1
Rattus norvegicus [22] = species on record: Rattus norvegicus; assay: Biodistribution of the [99mTc] complex with OIH in rat lung at 60 min postinjection (3-4 rats used); format: ADME, organism-based; conditions: in vivo, 1 h; how it was run: as §1
Rattus norvegicus [23] = species on record: Rattus norvegicus; assay: Biodistribution of the [99mTc] complex in rat kidney at 10 min postinjection (3-4 rats used); format: ADME, organism-based; conditions: in vivo; how it was run: as §1
Rattus norvegicus [24] = species on record: Rattus norvegicus; assay: Biodistribution of the [99mTc] complex in rat spleen at 10 min postinjection (3-4 rats used); format: ADME, organism-based; conditions: in vivo; how it was run: as §1
Rattus norvegicus [25] = species on record: Rattus norvegicus; assay: Biodistribution of the [99mTc] complex in rat muscle at 60 min postinjection (3-4 rats used); format: ADME, organism-based, Muscle tissue; conditions: in vivo, 1 h; how it was run: as §1
Rattus norvegicus [26] = species on record: Rattus norvegicus; assay: Biodistribution of the [99mTc] complex with OIH in rat intestine at 60 min postinjection (3-4 rats used); format: ADME, organism-based; conditions: in vivo, 1 h; how it was run: as §1
Rattus norvegicus [27] = species on record: Rattus norvegicus; assay: Percentage of counts in the pellet/total number of counts in both supernatant and pellet in rat plasma (n=3); format: functional; how it was run: as §2
Rattus norvegicus [28] = species on record: Rattus norvegicus; assay: Biodistribution of the [99mTc] complex in rat lung at 10 min postinjection (3-4 rats used); format: ADME, organism-based; conditions: in vivo; how it was run: as §1
Rattus norvegicus [29] = species on record: Rattus norvegicus; assay: Biodistribution of the [99mTc] complex in rat heart at 60 min postinjection (3-4 rats used); format: ADME, organism-based; conditions: in vivo, 1 h; how it was run: as §1
Rattus norvegicus [30] = species on record: Rattus norvegicus; assay: Biodistribution of the [99mTc] complex in rat kidney at 60 min postinjection (3-4 rats used); format: ADME, organism-based; conditions: in vivo, 1 h; how it was run: as §1
Rattus norvegicus [31] = species on record: Rattus norvegicus; assay: Biodistribution of the [99mTc] complex with OIH in rat liver at 60 min postinjection (3-4 rats used); format: ADME, organism-based; conditions: in vivo, 1 h; how it was run: as §1
Rattus norvegicus [32] = species on record: Rattus norvegicus; assay: Biodistribution of the [99mTc] complex with OIH in rat heart at 10 min postinjection (3-4 rats used); format: ADME, organism-based; conditions: in vivo; how it was run: as §1
Rattus norvegicus [33] = species on record: Rattus norvegicus; assay: Biodistribution of the [99mTc] complex in rat intestines at 10 min postinjection (3-4 rats used); format: ADME, organism-based, Intestine; conditions: in vivo; how it was run: as §1
Rattus norvegicus [34] = species on record: Rattus norvegicus; assay: Biodistribution of the [99mTc] complex with OIH in rat spleen at 60 min postinjection (3-4 rats used); format: ADME, organism-based; conditions: in vivo, 1 h; how it was run: as §1
Rattus norvegicus [35] = species on record: Rattus norvegicus; assay: Percentage of counts in the pellet/total number of counts in both supernatant and pellet in rat plasma; format: functional; how it was run: as §2
Rattus norvegicus [36] = species on record: Rattus norvegicus; assay: Biodistribution of the [99mTc] complex with OIH in rat intestines at 10 min postinjection (3-4 rats used); format: ADME, organism-based, Intestine; conditions: in vivo; how it was run: as §1
Monkey [37] = assay: Percentage of counts in the pellet/total number of counts in both supernatant and pellet in monkey plasma; format: functional, Cercopithecidae; how it was run: as §2
Rattus norvegicus [38] = species on record: Rattus norvegicus; assay: Biodistribution of the [99mTc] complex with OIH in rat kidney at 10 min postinjection ( 3-4 rats used); format: ADME, organism-based; conditions: in vivo; how it was run: as §1
Rattus norvegicus [39] = species on record: Rattus norvegicus; assay: Biodistribution of the [99mTc] complex with OIH in rat blood at 60 min postinjection (, 3-4 rats used); format: ADME, organism-based; conditions: in vivo, 1 h; how it was run: as §1
Rattus norvegicus [40] = species on record: Rattus norvegicus; assay: Biodistribution of the [99mTc] complex with OIH in rat spleen at 10 min postinjection (mean +/- SD, 3-4 rats used); format: ADME, organism-based; conditions: in vivo; how it was run: as §1
Rattus norvegicus [41] = species on record: Rattus norvegicus; assay: Biodistribution of the [99mTc] complex with OIH in rat kidney at 60 min postinjection (3-4 rats used); format: ADME, organism-based; conditions: in vivo, 1 h; how it was run: as §1
Rattus norvegicus [42] = species on record: Rattus norvegicus; assay: Biodistribution of the [99mTc] complex with OIH in rat intestines at 60 min postinjection (3-4 rats used); format: ADME, organism-based, Intestine; conditions: in vivo, 1 h; how it was run: as §1

Row | Compound | Injected dose (Rattus norvegicus [2]) [%] | Injected dose (Rattus norvegicus [4]) [%] | Injected dose (Rattus norvegicus [5]) [%] | Injected dose (Rattus norvegicus [6]) [%] | Injected dose (Rattus norvegicus [8]) [%] | Injected dose (Rattus norvegicus [9]) [%] | Injected dose (Rattus norvegicus [10]) [%] | Injected dose (Rattus norvegicus [14]) [%] | Injected dose (Rattus norvegicus [18]) [%] | Injected dose (Rattus norvegicus [19]) [%] | Injected dose (Rattus norvegicus [20]) [%] | Injected dose (Rattus norvegicus [23]) [%] | Injected dose (Rattus norvegicus [24]) [%] | Injected dose (Rattus norvegicus [25]) [%] | Activity (Rattus norvegicus [27]) [%] | Injected dose (Rattus norvegicus [28]) [%] | Injected dose (Rattus norvegicus [29]) [%] | Injected dose (Rattus norvegicus [30]) [%] | Injected dose (Rattus norvegicus [33]) [%] | Injected dose (Rattus norvegicus [34]) | also measured
1 | COC(=O)C(CC(=O)NCCNC(=O)CC(SC(=O)c1ccccc1)C(=O)OC)SC(=O)c1ccccc1 (centres undefined) | 3 | 1.6 | 22.8 | 7.9 | 26.2 | 1.7 | 0.7 | 15.2 | 0.4 | 0.1 | 5 | 5.3 | 0.2 | 20.4 | 22 | 1.1 | 0.3 | 1.9 | 1.4 | < 0.1% | Injected dose (Rattus norvegicus [1]): < 0.1%; Injected dose (Rattus norvegicus [3]): 1.6%; Injected dose (Rattus norvegicus [7]): 3.3%; Injected dose (Rattus norvegicus [11]): 0.5%; Injected dose (Rattus norvegicus [12]): < 0.1%; Activity (Monkey [13]): 26.5%; Injected dose (Rattus norvegicus [15]): 9.9%; Injected dose (Rattus norvegicus [16]): 4.4%; Injected dose (Rattus norvegicus [17]): 0.5%; Injected dose (Rattus norvegicus [21]): 0.2%; Injected dose (Rattus norvegicus [22]): < 0.1%; Injected dose (Rattus norvegicus [26]): 1.6%; Injected dose (Rattus norvegicus [31]): 0.5%; Injected dose (Rattus norvegicus [32]): 0.1%
2 | CCOC(=O)C(SC(=O)c1ccccc1)C(=O)NCCNC(=O)C(SC(=O)c1ccccc1)C(=O)OCC (centres undefined) | 5 | – | 23.6 | – | 24 | 1.3 | 0.7 | 13.1 | 0.4 | 0.1 | 4.9 | 6 | 0.2 | 21.5 | 21.4 | 0.9 | 0.2 | 4 | 1.6 | 0.9% and 0.2% and 0.4% and 2% and 1.6% and < 0.1% | Activity (Monkey [13]): 21.9%
3 | COC(=O)CC(SC(=O)c1ccccc1)C(=O)NCCNC(=O)C(CC(=O)OC)SC(=O)c1ccccc1 (centres undefined) | 3.1 | 1.6 | 26.9 | 9.9 | 26.7 | 1.3 | 0.7 | 16.4 | 0.4 | 0.1 | 5 | 4.3 | 0.3 | 21.1 | – | 1.2 | 0.2 | 2.1 | 1.7 | < 0.1% | Injected dose (Rattus norvegicus [7]): 2.5%; Activity (Rattus norvegicus [35]): 31.1%; Injected dose (Rattus norvegicus [12]): < 0.1%; Injected dose (Rattus norvegicus [16]): 5.3%; Injected dose (Rattus norvegicus [36]): 1.4%; Activity (Monkey [37]): 26.2%; Injected dose (Rattus norvegicus [38]): 6.9%; Injected dose (Rattus norvegicus [21]): 0.3%; Injected dose (Rattus norvegicus [22]): < 0.1%; Injected dose (Rattus norvegicus [39]): 0.6%; Injected dose (Rattus norvegicus [40]): 0.1%; Injected dose (Rattus norvegicus [31]): 0.3%; Injected dose (Rattus norvegicus [41]): 0.6%; Injected dose (Rattus norvegicus [32]): < 0.1%; Injected dose (Rattus norvegicus [42]): 0.8%
4 | [sequence] | – | – | – | – | – | – | – | – | – | – | – | – | – | – | 30.3 | – | – | – | – | – | Activity (Monkey [13]; Cercopithecidae): 35.2%
